Here are results for two compounds from article PMC4862007 (Cell metabolism, 2015).

The structures appear in SMILES notation.

The experiment concerns the target T1, ABHD5 / PLIN1 (luciferase complementation) (Mus musculus, UniProt Q9DBL9).
T1 sequence (Q9DBL9 1-351): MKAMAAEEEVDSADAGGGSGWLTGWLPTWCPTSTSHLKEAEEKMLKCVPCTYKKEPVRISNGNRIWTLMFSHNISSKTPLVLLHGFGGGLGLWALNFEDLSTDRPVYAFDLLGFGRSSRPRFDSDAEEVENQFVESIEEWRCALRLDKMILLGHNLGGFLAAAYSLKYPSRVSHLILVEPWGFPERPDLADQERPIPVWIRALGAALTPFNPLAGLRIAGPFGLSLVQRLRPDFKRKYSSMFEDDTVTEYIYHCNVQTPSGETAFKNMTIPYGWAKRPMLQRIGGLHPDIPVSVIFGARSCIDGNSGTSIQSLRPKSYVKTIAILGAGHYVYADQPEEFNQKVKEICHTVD
T1 sequence (Q8CGN5 1-517 partner): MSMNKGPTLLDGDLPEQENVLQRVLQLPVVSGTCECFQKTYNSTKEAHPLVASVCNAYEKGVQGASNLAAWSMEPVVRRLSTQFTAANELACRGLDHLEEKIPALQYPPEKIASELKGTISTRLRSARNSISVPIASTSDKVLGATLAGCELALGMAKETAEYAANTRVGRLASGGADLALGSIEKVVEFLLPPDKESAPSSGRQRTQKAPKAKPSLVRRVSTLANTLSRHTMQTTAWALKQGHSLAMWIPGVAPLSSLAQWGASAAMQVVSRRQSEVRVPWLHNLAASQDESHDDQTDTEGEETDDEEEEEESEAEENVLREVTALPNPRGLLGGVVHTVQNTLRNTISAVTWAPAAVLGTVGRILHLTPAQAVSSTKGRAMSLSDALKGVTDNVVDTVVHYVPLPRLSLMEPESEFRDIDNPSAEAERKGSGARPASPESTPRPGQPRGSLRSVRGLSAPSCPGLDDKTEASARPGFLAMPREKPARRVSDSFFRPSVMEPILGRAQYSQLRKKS
In words: luciferase complementation, disruption of ABHD5-PLIN1 binding. Type of experiment: biochemical. The note with it: mixed 293T lysates, 4 h, room temperature; n=8. In a few lines: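 Lysates are prepared separately from transfected 293T cells and equal amounts of each are combined. Test compound is added in DMSO, with a DMSO vehicle control. After 4 h at room temperature, complementation is read as luciferase activity.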

The term IC50 denotes the concentration that inhibits the measured activity by half. Regarding `Cc1ccc2c(CC(=O)N3CCN(S(=O)(=O)c4ccc5c(c4)OCCO5)CC3)coc2c1` [SR-4559], the IC50 is 510 ± 60 nM.
For the compound `CCCCNC(=O)Nc1ccc2c(c1)N(C)C(=O)c1ccccc1S2` [SR-4995], the IC50 worked out at 200 ± 30 nM.
